# According to ChEMBL document CHEMBL1764953, “Discovery of orally active carboxylic acid derivatives of 2-phenyl-5-trifluoromethyloxazole-4-carboxamide as potent diacylglycerol acyltransferase-1 inhibitors for the potential treatment of obesity and diabetes” (J Med Chem, 2011):
# Key:
# hERG [1] = target: T1, hERG (Homo sapiens, UniProt Q12809); experiment: Inhibition of human ERG-mediated current expressed in CHO cells by patch clamp method; assay type: cell-based; conditions: CHO cells expressing human ERG
# T1 sequence (Q12809 whole entry): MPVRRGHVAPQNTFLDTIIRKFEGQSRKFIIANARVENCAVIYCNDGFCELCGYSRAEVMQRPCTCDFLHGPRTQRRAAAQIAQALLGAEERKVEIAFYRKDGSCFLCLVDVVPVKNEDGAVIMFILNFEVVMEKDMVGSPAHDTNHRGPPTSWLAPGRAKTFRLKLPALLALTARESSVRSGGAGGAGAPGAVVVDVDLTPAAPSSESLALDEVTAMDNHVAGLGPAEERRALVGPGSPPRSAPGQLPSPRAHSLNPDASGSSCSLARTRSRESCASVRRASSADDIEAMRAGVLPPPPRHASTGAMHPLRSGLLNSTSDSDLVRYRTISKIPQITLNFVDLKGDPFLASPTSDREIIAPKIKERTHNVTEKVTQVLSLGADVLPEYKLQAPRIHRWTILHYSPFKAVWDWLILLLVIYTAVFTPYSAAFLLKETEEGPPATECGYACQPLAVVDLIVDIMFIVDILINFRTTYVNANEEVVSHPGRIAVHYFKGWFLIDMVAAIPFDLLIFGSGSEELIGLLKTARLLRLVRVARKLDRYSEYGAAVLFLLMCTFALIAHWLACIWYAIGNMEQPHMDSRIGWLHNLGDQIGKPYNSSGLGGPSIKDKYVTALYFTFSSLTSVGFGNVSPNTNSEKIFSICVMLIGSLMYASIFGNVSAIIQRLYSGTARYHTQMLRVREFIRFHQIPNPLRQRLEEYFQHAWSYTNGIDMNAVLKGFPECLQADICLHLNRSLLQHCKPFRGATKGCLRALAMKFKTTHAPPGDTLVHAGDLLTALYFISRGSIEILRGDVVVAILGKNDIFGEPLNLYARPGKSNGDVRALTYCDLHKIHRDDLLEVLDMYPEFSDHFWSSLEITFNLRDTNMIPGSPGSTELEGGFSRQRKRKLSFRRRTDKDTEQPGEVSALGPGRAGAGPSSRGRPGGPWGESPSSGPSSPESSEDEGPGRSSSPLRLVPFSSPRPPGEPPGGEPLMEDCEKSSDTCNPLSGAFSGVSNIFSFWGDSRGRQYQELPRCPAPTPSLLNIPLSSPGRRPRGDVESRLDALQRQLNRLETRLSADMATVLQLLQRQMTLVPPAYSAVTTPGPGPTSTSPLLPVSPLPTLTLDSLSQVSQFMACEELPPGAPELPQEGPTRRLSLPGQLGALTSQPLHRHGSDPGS
# Method in brief: (§1)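 hERG-transfected CHO cells on automated whole-cell patch clamp at a holding potential of −80 mV; 1 s depolarizing pulse at 0.1 Hz; tail current measured at −40 mV. Sequence: 0.3% DMSO vehicle, three ascending log-interval concentrations up to 30 μM or the solubility limit, then 1 μM E-4031. At least 3 cells per compound; data normalized to vehicle and fitted with the Hill equation.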
# hERG [2] = target: T1, hERG; experiment: Inhibition of human ERG-mediated current expressed in CHO cells at 1 uM by patch clamp method; assay type: cell-based; conditions: CHO cells expressing human ERG; method in brief: as §1
# Rattus norvegicus = experiment: Antiobesity activity in diet-induced obese rat assessed as reduction in body weight gain at 25 mg/kg, po qd; assay type: functional; parameters: scale not given: the % may be the effect or the level left
# [3] = Clearance in rat at 5 mg/kg, iv; assay type: ADME, organism-based; parameters: dose 5 mg/kg, route intravenous; conditions: in vivo
# [4] = Oral bioavailability in rat at 5 mg/kg; assay type: ADME, organism-based; conditions: in vivo
# Cavia porcellus = species: Cavia porcellus; experiment: Cardiotoxicity in guinea pig Langendorff heart model assessed as QT QT prolongation; assay type: toxicity
# hERG [5] = target: T1, hERG; experiment: Inhibition of human ERG
# hERG [6] = target: T1, hERG; experiment: Inhibition of human ERG-mediated current expressed in CHO cells at 3 uM by patch clamp method; assay type: cell-based; conditions: CHO cells expressing human ERG; method in brief: as §1
# hERG [7] = target: T1, hERG; experiment: Inhibition of human ERG-mediated current expressed in CHO cells at 30 uM by patch clamp method; assay type: cell-based; conditions: CHO cells expressing human ERG; method in brief: as §1
# [8] = target: T2, Diacylglycerol O-acyltransferase 1 (Homo sapiens, UniProt O75907); experiment: Inhibition of human DGAT1 expressed in CHO-K1 cells after 1 hr using 14C palmitic acid
# T2 sequence (O75907 whole entry): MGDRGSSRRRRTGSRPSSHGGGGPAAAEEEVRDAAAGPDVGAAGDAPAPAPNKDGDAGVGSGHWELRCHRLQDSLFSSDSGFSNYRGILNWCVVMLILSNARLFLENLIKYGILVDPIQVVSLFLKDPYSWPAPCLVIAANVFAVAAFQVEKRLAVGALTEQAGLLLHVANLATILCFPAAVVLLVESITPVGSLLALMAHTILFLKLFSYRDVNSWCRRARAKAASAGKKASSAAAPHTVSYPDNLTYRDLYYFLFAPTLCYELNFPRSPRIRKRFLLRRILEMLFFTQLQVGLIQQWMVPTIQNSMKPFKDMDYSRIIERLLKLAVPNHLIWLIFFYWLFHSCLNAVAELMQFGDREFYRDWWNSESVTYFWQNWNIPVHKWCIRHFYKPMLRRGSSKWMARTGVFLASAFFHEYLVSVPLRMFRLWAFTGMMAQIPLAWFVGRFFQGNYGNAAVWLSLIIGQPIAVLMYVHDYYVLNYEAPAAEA
# [9] = target: T2, Diacylglycerol O-acyltransferase 1; experiment: Inhibition of human DGAT1 expressed in baculovirus infected insect cells after 1 hr using palmitoyl-1-14C-coenzyme A by phospholipid flashplate assay
# [10] = Tmax in diet-induced obese mouse at 25 mg/kg administered as suspension; assay type: ADME, organism-based; parameters: dose 25 mg/kg; conditions: in vivo
# [11] = Cmax in diet-induced obese mouse plasma at 25 mg/kg administered as suspension; assay type: ADME, organism-based; parameters: dose 25 mg/kg
# [12] = Solubility of the compound at mp 217 degC; assay type: physicochemical
structure (smiles),measurement,setting,value
O=C(Nc1ccc(N2CCN(C(=O)[C@H]3CC[C@@H](C(=O)O)CC3)CC2)cc1)c1nc(-c2ccccc2)oc1C(F)(F)F,IC20,hERG [1],> 10000 nM
COCCN(C)c1ccc(NC(=O)c2nc(-c3ccccc3)oc2C(F)(F)F)cc1,inhibition at 1 µM,hERG [2],18%
COCCN(C)c1ccc(NC(=O)c2nc(-c3ccccc3)oc2C(F)(F)F)cn1,Activity,Rattus norvegicus,4.3%
same,clearance,[3],13.5 mL/min/kg
same,IC20,hERG [1],200 nM
same,bioavailability,[4],77%
same,Activity,Cavia porcellus,Toxic
same,IC20,hERG [5],200 nM
O=C(Nc1ccc(N2CCN(C(=O)C3CC3)CC2)nc1)c1nc(-c2ccccc2)oc1C(F)(F)F,IC20,hERG [1],180 nM
O=C(Nc1ccc(N2CCN(C(=O)[C@H]3CC[C@H](C(=O)O)CC3)CC2)cc1)c1nc(-c2ccccc2)oc1C(F)(F)F,inhibition at 1 µM,hERG [2],5%
COC(=O)N1CCN(c2ccc(NC(=O)c3nc(-c4ccccc4)oc3C(F)(F)F)cc2)CC1,inhibition at 3 µM,hERG [6],16%
COC(=O)N1CCN(c2ncc(NC(=O)c3nc(-c4ccccc4)oc3C(F)(F)F)cn2)CC1,inhibition at 1 µM,hERG [2],28%
COC(=O)N1CCN(c2ccc(NC(=O)c3nc(-c4ccccc4)oc3C(F)(F)F)cn2)CC1,IC20,hERG [1],1940 nM
CCOC1CN(c2ccc(NC(=O)c3nc(-c4ccccc4)oc3C(F)(F)F)cn2)C1,IC20,hERG [1],370 nM
COC(=O)N1CCC(c2ccc(NC(=O)c3nc(-c4ccccc4)oc3C(F)(F)F)cn2)CC1,inhibition at 1 µM,hERG [2],16%
COCCN(C)c1ccc(NC(=O)c2nc(C)oc2C(F)(F)F)cn1,inhibition at 30 µM,hERG [7],37%
O=C(Nc1cnc(N2CC[C@H](O)C2)nc1)c1nc(-c2ccccc2)oc1C(F)(F)F,IC20,hERG [1],10000 nM
COCCN(C)c1ccc(N(C)C(=O)c2nc(-c3ccccc3)oc2C(F)(F)F)cn1,inhibition at 30 µM,hERG [7],34%
O=C(Nc1ccc(C2CCN(C(=O)[C@H]3CC[C@@H](C(=O)O)CC3)CC2)cc1)c1nc(-c2ccccc2)oc1C(F)(F)F,EC50,[8],220 nM
same,IC50,[9],82 nM
same,inhibition at 3 µM,hERG [6],21%
CCOC(=O)N1CCN(c2ccc(NC(=O)c3nc(-c4ccccc4)oc3C(F)(F)F)cn2)CC1,IC20,hERG [1],800 nM
O=C(Nc1ccc(C2CCN(C(=O)C3CC3)CC2)cc1)c1nc(-c2ccccc2)oc1C(F)(F)F,Tmax,[10],1 h
same,inhibition at 3 µM,hERG [6],13%
same,Cmax,[11],76 ng/mL
O=C(Nc1ccc(N2CC(F)(F)C2)nc1)c1nc(-c2ccccc2)oc1C(F)(F)F,inhibition at 1 µM,hERG [2],17%
same,EC50,[8],25000 nM
same,IC50,[9],16 nM
same,solubility,[12],< 1 µg/mL
O=C(Nc1ccc(C2CCN(C(=O)C3CC3)CC2)nc1)c1nc(-c2ccccc2)oc1C(F)(F)F,IC20,hERG [1],1730 nM
O=C(O)COC1CN(c2ccc(NC(=O)c3nc(-c4ccccc4)oc3C(F)(F)F)cn2)C1,inhibition at 30 µM,hERG [7],12%
COCCN(C)c1ncc(NC(=O)c2nc(-c3ccccc3)oc2C(F)(F)F)cn1,IC20,hERG [1],1500 nM
COC(=O)N1CCC(c2ccc(NC(=O)c3nc(-c4ccccc4)oc3C(F)(F)F)cc2)CC1,Cmax,[11],< 10 ng/mL
O=C(Nc1ccc(N2CCN(C(=O)C3CC3)CC2)cc1)c1nc(-c2ccccc2)oc1C(F)(F)F,inhibition at 3 µM,hERG [6],35%
